# From ChEMBL document CHEMBL1133505, “Synthesis and biological evaluation of ceramide analogues with substituted aromatic rings or an allylic fluoride in the sphingoid moiety” (2000)
# “And” between values parts separate entries of the source, which are not always exact repeats. Equal entries are not always repeated.
# Key:
# Type in all cases: functional, Rattus norvegicus, Hippocampus
# [1] = Evaluation for reversing the inhibitory effects of Fumonisin B1(FB1) on accelerated axonal growth of hippocampal neurons.
# Method in brief: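 E18 Wistar rat hippocampal neurons, trypsin-dissociated and plated at low density on poly-L-lysine cover slips over a glial monolayer in serum-free N2 MEM. At 48 h: bFGF 1 ng/mL plus FB1 10 μM (Hepes stock) with or without analogue 5 μM (ethanol, ≤1% final). At 51 h, fixed in glutaraldehyde and axonal branch points/cell counted by phase contrast. Values normalized to 48 h; mean ± SEM of three cultures, 50 cells per cover slip, two cover slips per treatment; p values reported.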
# [2] = Inability to reverse inhibitory effect of D-threo-1-phenyl-2-decanoylamino-3-morpholino-1-propanol(PDMP) on accelerated axonal growth of hippocampal neurons (P value)
# Method in brief: (§1)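 Rat (E18 Wistar) hippocampal neurons cultured at low density over glia in serum-free N2 MEM. Treated at 48 h with bFGF 1 ng/mL, PDMP 50 μM final (Hepes stock) and with or without analogue 5 μM from ethanol (≤1% final). Axonal branch points/cell counted by phase contrast after glutaraldehyde fixation at 51 h and normalized to 48 h. Mean ± SEM of three cultures, 50 cells × two cover slips; p values vs bFGF or bFGF+PDMP.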
# [3] = Inability to reverse inhibitory effect of D-threo-1-phenyl-2-decanoylamino-3-morpholino-1-propanol(PDMP) on accelerated axonal growth of hippocampal neurons, number of axonal branch points/ cell at 51 hour (P value); method in brief: as §1
SMILES,No. of axonal points [1],No. of axonal points [2],No. of axonal points [3]
CCCCCC(=O)N[C@@H](CO)[C@H](O)/C=C/c1ccc(C)cc1,1.46,,
CCCCCCCCCCCCC/C=C/[C@H](O)[C@H](CO)NC(=O)CCCCCNc1ccc([N+](=O)[O-])c2nonc12,<1.01 and <1.06,0.94,1.06
CCCCCC(=O)N[C@@H](CO)[C@H](O)/C=C/c1ccccc1,2.09,,0.92
CCCCCCCCCCCCC/C=C/[C@@H](O)[C@H](CO)NC(=O)CCCCCNc1ccc([N+](=O)[O-])c2nonc12,<1.66 and 1.46,,0.86 and 1.08
CCCCCC(=O)N[C@@H](CO)[C@H](O)/C=C/c1ccc(CCCCC)cc1,1.54,,
CCCCCCC/C=C/[C@@H](F)[C@H](CO)NC(=O)CCCCC,1.39,,1.12
CCCCCCC/C=C/[C@@H](O)[C@H](CO)NC(=O)CCCCC,1.43,,
CCCCCc1ccc(/C=C/[C@@H](O)[C@H](CO)NC(=O)CCC)cc1,1.83,,
CCCCCc1ccc(/C=C/[C@@H](O)[C@H](CO)NC(C)=O)cc1,1.67,,
CCCCCC(=O)N[C@@H](CO)[C@H](O)/C=C/c1ccc(OC)cc1,1.35,,
CCCCCC(=O)N[C@@H](CO)[C@H](O)/C=C/c1cccs1,1.38,,1.04
CCCCCC(=O)N[C@@H](CO)[C@H](O)/C=C/c1ccc(F)cc1,1.5,,
CCCCCCC/C=C/[C@H](O)[C@H](CO)NC(=O)CCCCC,1.11,,
CCCCCCC/C=C/[C@H](F)[C@H](CO)NC(=O)CCCCC,1.29,,1.16
